Published values from different studies.
Protocols differ between the studies behind these lines.
Target: Non-receptor tyrosine-protein kinase TNK1 (TNK1, Homo sapiens, UniProt Q13470)
Sequence (Q13470 1-666, as in one of the studies): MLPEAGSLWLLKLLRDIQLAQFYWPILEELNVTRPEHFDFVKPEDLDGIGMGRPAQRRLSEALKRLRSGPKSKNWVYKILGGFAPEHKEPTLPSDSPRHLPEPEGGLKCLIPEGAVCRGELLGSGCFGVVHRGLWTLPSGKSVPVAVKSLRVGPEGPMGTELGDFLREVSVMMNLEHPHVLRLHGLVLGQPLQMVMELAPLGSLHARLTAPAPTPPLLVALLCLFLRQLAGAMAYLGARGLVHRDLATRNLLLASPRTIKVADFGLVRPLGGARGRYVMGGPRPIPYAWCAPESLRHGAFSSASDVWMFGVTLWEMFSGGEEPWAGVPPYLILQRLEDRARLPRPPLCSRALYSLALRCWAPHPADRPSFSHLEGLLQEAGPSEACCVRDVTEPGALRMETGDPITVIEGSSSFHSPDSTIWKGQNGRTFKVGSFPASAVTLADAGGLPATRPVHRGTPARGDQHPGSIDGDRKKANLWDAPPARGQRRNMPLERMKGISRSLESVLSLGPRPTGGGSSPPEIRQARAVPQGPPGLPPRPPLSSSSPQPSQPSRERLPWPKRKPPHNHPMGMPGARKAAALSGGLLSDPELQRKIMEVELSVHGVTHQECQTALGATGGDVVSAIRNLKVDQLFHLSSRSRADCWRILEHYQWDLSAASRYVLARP

Compound	assay	conditions	quantity	value
CC(=O)N1CCC(c2ccc(C(=O)NC(=N)N)cc2C(F)(F)F)CC1	cell-free assay, competition with immobilised ligand	1 µM	remaining binding	89%
Nc1ncnc2occ(-c3ccc(NC(=O)Nc4cc(C(F)(F)F)ccc4F)cc3)c12	cell-free assay, inhibitor	20 µM	remaining signal	6.8%
CCOC(=O)c1cc2cc(-c3cc(C(=O)NCc4ccc(C(=O)O)cc4)nn3C)ccc2[nH]1	cell-free assay, competition with immobilised ligand	0.1 µM	remaining binding	88%
Cc1sc(C(=O)NC2COC2)cc1-n1cc(NC(=O)Nc2c(F)cccc2Cl)cn1	enzyme activity, inhibitor	10 µM	remaining activity	105%
CC/C(=N\NC(=O)NCc1cccc(O)c1)c1ccc(O)c(C)c1O	enzyme activity, inhibitor	0.1 µM	inhibition	-1.1%
CC(C)(O)[C@H]1CC[C@H](Nc2ccc3ncc(-c4cccc(C(F)(F)F)c4)n3n2)CC1	enzyme activity, inhibitor	1 µM	remaining activity	52.4%
CC(C)(C)c1nc2c(s1)c1nc(N)ncc1c1ccc(NS(=O)(=O)c3c(F)cccc3F)c(F)c12	enzyme activity, inhibitor, radiometric	1 µM	remaining activity	82%
O=C(Nc1cnn(-c2csc(C(=O)NC3COC3)c2)c1)Nc1ccccc1Cl	enzyme activity, inhibitor	5 µM	remaining activity	100%
Cc1ccc(C(=O)Nc2ccc(CN3CCN(C)CC3)c(C(F)(F)F)c2)cc1C#Cc1cnc2cccnn12	enzyme activity, inhibitor	23.5 nM	remaining activity	13%
c1nc2c(Nc3ccc4c(c3)OCCO4)nc(Nc3ccc4c(c3)OCCO4)nc2[nH]1	enzyme activity, inhibitor	10 µM	activity vs control	14%
